Measured values: ChEMBL document CHEMBL3091329, “Discovery of tetrahydroisoquinoline-based CXCR4 antagonists” (ACS Med Chem Lett, 2013)

What was measured:
[1] = AUC (0 to infinity) in jugular pre-cannulated Harlan Sprague-Dawley rat at 2 mg/kg, iv; format: ADME, organism-based; set-up: time infinity, dose 2 mg/kg, route intravenous; settings: plasma
[2] = molecular target: C-C chemokine receptor type 8 (Homo sapiens) (UniProt P51685); assay: Inhibition of CCR8 (unknown origin) at 10 uM relative to control
[3] = Half life in human liver microsomes at 1 uM incubated for 3 mins prior to NADPH addition by LC-MS/MS analysis; format: ADME
[4] = molecular target: T1, C-C chemokine receptor type 1 (Homo sapiens) (UniProt P32246); assay: Inhibition of CCR1 (unknown origin) at 10 uM relative to control
T1 sequence (whole entry): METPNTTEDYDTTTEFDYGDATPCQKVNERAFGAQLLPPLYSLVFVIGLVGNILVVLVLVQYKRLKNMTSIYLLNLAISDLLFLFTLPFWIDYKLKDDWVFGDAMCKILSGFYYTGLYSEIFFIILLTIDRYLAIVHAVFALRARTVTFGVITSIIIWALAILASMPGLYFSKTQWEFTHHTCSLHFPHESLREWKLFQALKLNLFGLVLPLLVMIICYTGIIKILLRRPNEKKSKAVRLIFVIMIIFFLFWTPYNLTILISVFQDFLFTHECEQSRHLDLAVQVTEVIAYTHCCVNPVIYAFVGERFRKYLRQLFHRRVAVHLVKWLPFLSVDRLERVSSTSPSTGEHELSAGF

[5] = AUC (0 to infinity) in jugular pre-cannulated CRL Sprague-Dawley rat at 10 mg/kg, po; format: ADME, organism-based; set-up: dose 10 mg/kg, route oral, time infinity; settings: plasma
[6] = molecular target: T2, C-X-C chemokine receptor type 3 (Homo sapiens) (UniProt P49682); assay: Inhibition of CXCR3 (unknown origin) at 10 uM relative to control
T2 sequence (whole entry): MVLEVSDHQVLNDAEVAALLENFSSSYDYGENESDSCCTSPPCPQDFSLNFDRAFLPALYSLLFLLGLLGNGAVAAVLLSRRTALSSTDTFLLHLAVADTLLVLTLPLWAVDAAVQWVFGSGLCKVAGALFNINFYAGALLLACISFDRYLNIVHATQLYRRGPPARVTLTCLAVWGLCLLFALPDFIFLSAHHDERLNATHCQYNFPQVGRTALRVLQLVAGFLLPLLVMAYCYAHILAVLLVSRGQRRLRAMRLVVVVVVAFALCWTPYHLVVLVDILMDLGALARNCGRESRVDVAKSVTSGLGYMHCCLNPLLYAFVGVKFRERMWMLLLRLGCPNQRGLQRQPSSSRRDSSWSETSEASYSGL

[7] = molecular target: T3, C-C chemokine receptor type 7 (Homo sapiens) (UniProt P32248); assay: Inhibition of CCR7 (unknown origin) at 10 uM relative to control
T3 sequence (whole entry): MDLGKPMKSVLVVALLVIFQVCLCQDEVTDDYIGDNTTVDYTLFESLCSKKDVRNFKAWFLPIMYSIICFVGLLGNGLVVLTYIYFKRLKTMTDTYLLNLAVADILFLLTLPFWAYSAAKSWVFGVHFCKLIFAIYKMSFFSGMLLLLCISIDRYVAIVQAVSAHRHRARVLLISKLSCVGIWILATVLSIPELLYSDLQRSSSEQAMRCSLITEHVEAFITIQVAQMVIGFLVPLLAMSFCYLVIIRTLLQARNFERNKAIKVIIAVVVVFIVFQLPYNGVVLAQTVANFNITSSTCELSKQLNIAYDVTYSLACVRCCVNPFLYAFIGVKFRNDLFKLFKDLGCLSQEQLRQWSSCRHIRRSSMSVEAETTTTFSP

[8] = molecular target: T4, C-C chemokine receptor type 4 (Homo sapiens) (UniProt P51679); assay: Inhibition of CCR4 (unknown origin) at 10 uM relative to control
T4 sequence (whole entry): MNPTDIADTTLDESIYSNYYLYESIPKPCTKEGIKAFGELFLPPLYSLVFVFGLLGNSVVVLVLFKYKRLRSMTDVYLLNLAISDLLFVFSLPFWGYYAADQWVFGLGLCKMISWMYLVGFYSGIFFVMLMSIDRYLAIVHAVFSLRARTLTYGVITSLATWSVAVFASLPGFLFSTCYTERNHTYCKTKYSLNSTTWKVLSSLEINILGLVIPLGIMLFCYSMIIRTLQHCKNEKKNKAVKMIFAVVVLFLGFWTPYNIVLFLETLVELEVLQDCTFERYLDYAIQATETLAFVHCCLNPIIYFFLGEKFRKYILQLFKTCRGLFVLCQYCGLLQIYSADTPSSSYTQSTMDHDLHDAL

Liver microsome [9] = assay: Intrinsic clearance in rat liver microsomes at 1 uM incubated for 3 mins prior to NADPH addition by LC-MS/MS analysis; format: ADME; settings: 0.05 h
[10] = molecular target: T5, C-X-C chemokine receptor type 2 (Homo sapiens) (UniProt P25025); assay: Inhibition of CXCR2 (unknown origin) at 10 uM relative to control
T5 sequence (whole entry): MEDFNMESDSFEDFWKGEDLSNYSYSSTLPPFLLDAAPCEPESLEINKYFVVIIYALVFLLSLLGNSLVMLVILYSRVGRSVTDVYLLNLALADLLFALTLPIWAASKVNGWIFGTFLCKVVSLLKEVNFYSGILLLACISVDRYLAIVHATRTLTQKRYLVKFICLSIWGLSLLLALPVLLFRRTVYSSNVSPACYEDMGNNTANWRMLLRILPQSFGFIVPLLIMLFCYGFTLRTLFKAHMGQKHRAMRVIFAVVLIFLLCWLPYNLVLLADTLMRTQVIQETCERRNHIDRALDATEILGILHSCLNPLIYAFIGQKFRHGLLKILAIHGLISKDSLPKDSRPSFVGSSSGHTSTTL

[11] = Half life in mouse liver microsomes at 1 uM incubated for 3 mins prior to NADPH addition by LC-MS/MS analysis; format: ADME, Microsome
Plasma = assay: Plasma concentration in Harlan C57BL/6 mouse at 5 to 20 mg/kg, sc after 6 to 8 hrs by LC/MS/MS analysis; format: ADME, organism-based; set-up: route subcutaneous; settings: in vivo
Summary of the method: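 Harlan mice were given a single subcutaneous dose at 5, 10 or 20 mg/kg. Blood was sampled at multiple time points over about 8 h, and each sample was used for both total circulating WBC count and plasma drug level. Counts and concentrations were plotted against time for each dose.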

Liver microsome [12] = assay: Intrinsic clearance in human liver microsomes at 1 uM incubated for 3 mins prior to NADPH addition by LC-MS/MS analysis; format: ADME; settings: 0.05 h
[13] = molecular target: T6, C-C chemokine receptor type 3 (Homo sapiens) (UniProt P51677); assay: Inhibition of CCR3 (unknown origin) at 10 uM relative to control
T6 sequence (whole entry): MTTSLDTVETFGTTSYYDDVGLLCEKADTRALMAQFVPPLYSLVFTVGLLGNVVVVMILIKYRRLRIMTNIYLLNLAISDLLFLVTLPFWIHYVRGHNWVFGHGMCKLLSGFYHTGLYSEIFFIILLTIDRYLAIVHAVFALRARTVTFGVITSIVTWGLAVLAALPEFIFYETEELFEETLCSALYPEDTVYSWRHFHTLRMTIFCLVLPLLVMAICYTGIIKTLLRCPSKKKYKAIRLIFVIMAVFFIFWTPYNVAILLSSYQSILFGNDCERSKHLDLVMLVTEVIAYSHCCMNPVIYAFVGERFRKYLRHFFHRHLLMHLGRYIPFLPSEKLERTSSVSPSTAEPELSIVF

Sequence of C-C chemokine receptor type 8 (Homo sapiens) (P51685 whole entry): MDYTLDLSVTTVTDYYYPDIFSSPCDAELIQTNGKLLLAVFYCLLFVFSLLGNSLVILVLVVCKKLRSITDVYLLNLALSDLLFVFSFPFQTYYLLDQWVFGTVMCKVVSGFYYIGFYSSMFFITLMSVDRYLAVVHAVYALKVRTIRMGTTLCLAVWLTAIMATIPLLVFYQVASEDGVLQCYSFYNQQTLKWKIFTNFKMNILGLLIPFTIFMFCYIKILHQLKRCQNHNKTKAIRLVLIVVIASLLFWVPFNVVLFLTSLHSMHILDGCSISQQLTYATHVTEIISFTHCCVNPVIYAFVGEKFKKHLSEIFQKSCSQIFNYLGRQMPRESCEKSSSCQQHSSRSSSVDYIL

- AUC(0-inf) [1]: 108 ng·h/mL
- inhibition [2]: < 10%
- half-life at 1 µM [3]: > 60 min
- inhibition [4]: < 10%
- AUC(0-inf) [5]: 328 ng·h/mL
- inhibition [6]: < 10%
- inhibition [7]: < 10%
- inhibition [8]: < 10%
- CLH (Liver microsome [9]): 35 µL/min/mg
- inhibition [10]: < 10%
- half-life at 1 µM [11]: 22 min
- Cp (Plasma): 87 ng/mL
- CLH (Liver microsome [12]): < 20 µL/min/mg
- inhibition [13]: < 10%
SMILES: NCCCCN(C[C@H]1Cc2ccccc2CN1)[C@H]1CCCc2cccnc21
